Measurements of several laboratories.
Lines come from different studies, so protocols differ.
Target: Ephrin type-B receptor 1 (EPHB1, Homo sapiens, UniProt P54762)
Sequence (P54762 18-984, as in one of the studies): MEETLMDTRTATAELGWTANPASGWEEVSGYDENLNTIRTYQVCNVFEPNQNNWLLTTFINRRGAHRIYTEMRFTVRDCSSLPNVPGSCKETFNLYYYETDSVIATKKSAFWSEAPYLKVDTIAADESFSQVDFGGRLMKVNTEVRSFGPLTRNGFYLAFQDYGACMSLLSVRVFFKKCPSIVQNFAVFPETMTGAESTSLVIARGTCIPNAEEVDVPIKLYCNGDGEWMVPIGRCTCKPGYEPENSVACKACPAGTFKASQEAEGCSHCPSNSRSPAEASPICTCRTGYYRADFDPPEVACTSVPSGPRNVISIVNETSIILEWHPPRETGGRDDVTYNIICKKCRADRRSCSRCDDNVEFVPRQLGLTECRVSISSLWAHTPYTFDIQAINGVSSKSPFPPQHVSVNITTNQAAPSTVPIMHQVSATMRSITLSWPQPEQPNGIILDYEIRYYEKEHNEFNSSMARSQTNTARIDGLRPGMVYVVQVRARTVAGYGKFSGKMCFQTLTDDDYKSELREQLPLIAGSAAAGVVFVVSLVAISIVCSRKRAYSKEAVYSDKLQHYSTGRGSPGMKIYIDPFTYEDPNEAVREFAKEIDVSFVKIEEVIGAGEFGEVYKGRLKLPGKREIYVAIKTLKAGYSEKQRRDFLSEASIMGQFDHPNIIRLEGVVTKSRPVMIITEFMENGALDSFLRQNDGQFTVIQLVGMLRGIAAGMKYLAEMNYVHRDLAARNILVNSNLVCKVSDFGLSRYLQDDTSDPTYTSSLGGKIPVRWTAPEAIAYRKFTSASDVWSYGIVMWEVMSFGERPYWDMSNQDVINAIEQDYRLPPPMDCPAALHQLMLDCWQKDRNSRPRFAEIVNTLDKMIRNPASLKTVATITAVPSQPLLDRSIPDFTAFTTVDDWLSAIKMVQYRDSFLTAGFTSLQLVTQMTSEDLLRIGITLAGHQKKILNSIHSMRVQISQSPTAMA

`COc1cc(/C=C/C(=O)CC(=O)/C=C/c2ccc(O)c(OC)c2)ccc1O` gave an activity vs control of 100% (enzyme activity; inhibitor; 1 µM).
`CC/C(=N\NC(=O)NCc1cccc(O)c1)c1ccc(O)c(C)c1O` gave an inhibition of -1% (enzyme activity; inhibitor; 0.1 µM).
The inhibition of `CCN(CC)CCNC(=O)c1c(C)[nH]c(/C=C2\C(=O)Nc3ccc(F)cc32)c1C` is reported as 91% (enzyme activity; inhibitor; 10 µM).
With `CC(C)(O)[C@H]1CC[C@H](Nc2ccc3ncc(-c4cccc(C(F)(F)F)c4)n3n2)CC1` the remaining activity was 85% (enzyme activity; inhibitor; 1 µM).
With `COc1cc(Cl)c(C(=O)N[C@@H](CN[C@H]2CC[C@@H](N)CC2)Cc2ccc(C#N)cc2)cc1-c1ccc(CN[C@H](C)c2ccc(C)cc2)o1` the remaining activity was 122% (enzyme activity; inhibitor; 1 µM).
`Cc1ccc(NC(=O)c2ccc(C)c(C(F)(F)F)c2)cc1C#Cc1nn(C2CCC(O)CC2)c2ncnc(N)c12` (centres unmarked) gave a remaining signal of -1% (cell-free assay; 10 µM).
`CC(C)(C)c1nc(-c2cccc(NS(=O)(=O)c3c(F)cccc3F)c2F)c(-c2ccnc(N)n2)s1` gave a remaining activity of 94% (enzyme activity; inhibitor; radiometric; 1 µM).
For `O=C1NC(c2ccccn2)Sc2ccccc21` (centres unmarked), the remaining binding was 90% (cell-free assay; competition with immobilised ligand; 1 µM).
For `O=C1Nc2ccc(Cl)cc2C1=Cc1cc(Cl)c(O)c(Cl)c1`, the remaining signal was 91% (cell-free assay; 0.5 µM).
With `Cn1c(=O)n(-c2ccc(C(C)(C)C#N)cc2)c2c3cc(-c4cnc5ccccc5c4)ccc3ncc21` the remaining activity was 133% (enzyme activity; inhibitor; 10 µM).
With `CNCc1ccccc1-c1csc([C@@H](C)Nc2nc(C)nc3cc(OC)c(OC)cc23)c1` the remaining binding was 100% (cell-free assay; competition with immobilised ligand; 1 µM).
For `Cc1sc(C(=O)NC2COC2)cc1-n1cc(NC(=O)Nc2c(F)cccc2Cl)cn1`, the remaining activity was 100% (enzyme activity; inhibitor; 10 µM).
`Nc1ncnc2occ(-c3ccc(NC(=O)Nc4cc(C(F)(F)F)ccc4F)cc3)c12` has a remaining signal of 0% (cell-free assay; 20 µM).
`CNC(=O)c1cc(Oc2ccc(NC(=O)Nc3ccc(Cl)c(C(F)(F)F)c3)cc2)ccn1` gave a remaining signal of 102% (cell-free assay; 0.5 µM).
For `Cc1ccc(Nc2nccc(N(C)c3ccc4c(C)n(C)nc4c3)n2)cc1S(N)(=O)=O`, the inhibition was 8% (enzyme activity; inhibitor; 0.3 µM).
With `O=C(NCc1ncc(C(F)(F)F)cc1Cl)c1ccc2c(c1)C1(CCS(=O)(=O)CC1)[C@@H](C1CC1)N2S(=O)(=O)c1ccc(F)cc1` the remaining binding was 100% (cell-free assay; competition with immobilised ligand; 1 µM).
`Cc1cc(NC(=O)c2cccc3cc(-c4cccc5[nH]nc(N)c45)ccc23)ccc1F` gave an activity vs control of 127% (enzyme activity; inhibitor; 0.1 µM).
The inhibition of `COc1cc2ncnc(Nc3ccc(Oc4ccccc4)c(C)c3C)c2cc1OC` is reported as 3% (enzyme activity; inhibitor; 1 µM).
`COc1cc(-c2cc(-c3ccc(N4CCNCC4)cc3)cnc2C)cc(OC)c1OC` has an inhibition of 6% (enzyme activity; inhibitor; 1 µM).
`O=C(O)[C@H]1[C@H](Cn2nnc3ccccc3c2=O)CC[C@@H]1C(=O)c1ccc(OCCC2CCOCC2)cc1` has a remaining binding of 100% (cell-free assay; competition with immobilised ligand; 1 µM).
For `CS(=O)(=O)CCNCc1ccc(-c2ccc3ncnc(Nc4ccc(OCc5cccc(F)c5)c(Cl)c4)c3c2)o1`, the remaining signal was 104% (cell-free assay; 0.5 µM).
For `O=C(NS(=O)(=O)c1ccc(NCC2CCOCC2)c([N+](=O)[O-])c1)c1ccc(N2CCN(Cc3ccc(C(F)(F)F)cc3-c3ccc(Cl)cc3)CC2)cc1Oc1cnc2[nH]ccc2c1`, the remaining binding was 100% (cell-free assay; competition with immobilised ligand; 1 µM).
The remaining signal of `COc1cc(Nc2c(C#N)cnc3cc(OCCCN4CCN(C)CC4)c(OC)cc23)c(Cl)cc1Cl` is reported as 11.8% (cell-free assay; 0.5 µM).
For `CO[C@@H](C)c1c(Nc2ccc([C@@H](N(C)C(=O)C3CCS(=O)(=O)CC3)C(F)(F)F)cc2)cnc2cc(Cl)nn12`, the remaining binding was 92% (cell-free assay; competition with immobilised ligand; 1 µM).
`Cc1ccc(C(=O)NCc2ccsc2)cc1C#Cc1cn(C(C)C)c2ncnc(N)c12` gave an activity vs control of 12% (enzyme activity; inhibitor; 1 µM).
With `Cc1noc([C@H]2C[C@@H](c3ccc(C(F)(F)F)cc3)CN(C(=O)N3CCS(=O)(=O)C3)C2)n1` the remaining binding was 100% (cell-free assay; competition with immobilised ligand; 1 µM).
`COc1cc(Nc2cnc(C#N)c(O[C@H](C)CN(C)C)n2)ncc1-c1cnn(C)c1` has a remaining activity of 71% (enzyme activity; inhibitor; radiometric; 10 µM).
`Cc1nccc(COC(=O)N2C[C@@H]3[C@@H](CNC(=O)c4ccc5[nH]nnc5c4)[C@@H]3C2)n1` has a remaining binding of 95% (cell-free assay; competition with immobilised ligand; 1 µM).
With `O=C(Nc1cnn(-c2csc(C(=O)NC3COC3)c2)c1)Nc1ccccc1Cl` the remaining activity was 100% (enzyme activity; inhibitor; 5 µM).
